In one data set the test system is HeLa. The data set can be described thus: Antiproliferative activity against human HeLa cells after 72 hrs by MTT reduction assay. The class given is functional, cell-based. In short, it runs like this:
(§1)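 MTT reduction assay; adherent lines left to adhere overnight, suspension lines (HL-60, K562) seeded on the day. […] Incubation was 72 h at 37°C, with MTT added for the last 4 h. OD read at 545 nm (reference 690 nm). IC50 from 100(A0-A)/A0=50; means ± SD of 3 independent experiments.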
On the technique in general: Tetrazolium assays rely on reduction of a dye to a coloured formazan, in cell work by metabolically active cells.

A further data set has as its system SK-BR-3. The data set can be described thus: Antiproliferative activity against human SKBR3 cells after 72 hrs by MTT reduction assay. The class given is functional, cell-based. As to conditions: SK-BR-3, 72 h. In a few lines:
as §1

A further data set deals with HL-60. The data set can be described thus: Antiproliferative activity against human HL60 cells after 72 hrs by MTT reduction assay. In kind it is functional, cell-based. As to conditions: HL-60, 72 h. In short, it runs like this: as §1
For the next data set, the system named is HCT-116. The data set can be described thus: Antiproliferative activity against human HCT116 cells after 72 hrs by MTT reduction assay. In kind it is functional, cell-based. Conditions: HCT-116, 72 h. In short, it runs like this:
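MTT reduction assay; adherent lines left to adhere overnight, suspension lines (HL-60, K562) seeded on the day. Incubation was 72 h at 37°C, with MTT added for the last 4 h.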

For the next data set, the system named is MCF7. The data set can be described thus: Antiproliferative activity against human MCF7 cells after 72 hrs by MTT reduction assay. In kind it is functional, cell-based. As to conditions: MCF7, 72 h. In short, it runs like this: as §1
Data set [1] in a line: Antiproliferative activity against human FM3 cells after 72 hrs by MTT reduction assay. In kind it is functional, cell-based. In short, it runs like this:
as §1

The next data set relates to K562. The data set can be described thus: Antiproliferative activity against human K562 cells after 72 hrs by MTT reduction assay. The class given is functional, cell-based. As to conditions: K562, 72 h. In a few lines: as §1
Data set [2] has as its system B16-F1. The data set can be described thus: Antiproliferative activity against mouse B16-F1 cells after 72 hrs by MTT reduction assay. In kind it is functional, cell-based. Conditions: B16-F1, 72 h. In short, it runs like this: as §1
The subject of data set [3] is PBMC. The data set can be described thus: Induction of apoptosis in human PBMC at 2 ug/ml after 24 hrs by propidium iodide staining-based flow cytometric method. The class given is cell-based.
Data set [4] deals with B16-F1. The data set can be described thus: Induction of apoptosis in mouse B16-F1 cells assessed as necrotic cells at 25 ug/ml after 48 hrs by propidium iodide staining-based flow cytometric method (reference value: 1%). The class given is functional.
Data set [5] has as its system PBMC. The data set can be described thus: Induction of apoptosis in human PBMC assessed as late apoptotic cells at 25 ug/ml after 24 hrs by propidium iodide staining-based flow cytometric method (reference value: 0.6%). The class given is cell-based. Background: In flow cytometry, cells or beads pass a laser one at a time.
The test system of data set [6] is PBMC. The data set can be described thus: Induction of apoptosis in human PBMC assessed as necrotic cells at 25 ug/ml after 24 hrs by propidium iodide staining-based flow cytometric method (reference value: 1%). The class given is cell-based.
Data set [7] concerns B16-F1. The data set can be described thus: Induction of apoptosis in mouse B16-F1 cells assessed as early apoptotic cells at 25 ug/ml after 48 hrs by propidium iodide staining-based flow cytometric method (reference value: 0.2%). In kind it is functional.
The test system of data set [8] is B16-F1. The data set can be described thus: Induction of apoptosis in mouse B16-F1 cells assessed as early apoptotic cells at 25 ug/ml after 24 hrs by propidium iodide staining-based flow cytometric method (reference value: 0.5%). The class given is functional.
Data set [9] has as its system B16-F1. The data set can be described thus: Induction of apoptosis in mouse B16-F1 cells assessed as necrotic cells at 25 ug/ml after 24 hrs by propidium iodide staining-based flow cytometric method (reference value: 0.4%). In kind it is functional.
For data set [10], the system named is B16-F1. The data set can be described thus: Induction of apoptosis in mouse B16-F1 cells assessed as early apoptotic cells at 25 ug/ml after 72 hrs by propidium iodide staining-based flow cytometric method (reference value: 0.4%). The class given is functional.
The test system of data set [11] is PBMC. The data set can be described thus: Induction of apoptosis in human PBMC assessed as early apoptotic cells at 25 ug/ml after 24 hrs by propidium iodide staining-based flow cytometric method (reference value: 0.1%). In kind it is cell-based.
The subject of data set [12] is B16-F1. The data set can be described thus: Induction of apoptosis in mouse B16-F1 cells assessed as late apoptotic cells at 25 ug/ml after 72 hrs by propidium iodide staining-based flow cytometric method (reference value: 1.4%). In kind it is functional.
Data set [13] deals with B16-F1. The data set can be described thus: Induction of apoptosis in mouse B16-F1 cells assessed as late apoptotic cells at 25 ug/ml after 24 hrs by propidium iodide staining-based flow cytometric method (reference value: 0.9%). The class given is functional.
Data set [14] deals with B16-F1. The data set can be described thus: Induction of apoptosis in mouse B16-F1 cells assessed as late apoptotic cells at 25 ug/ml after 48 hrs by propidium iodide staining-based flow cytometric method (reference value: 0.5%). The class given is functional.

In general, IC50 refers to the point on the concentration scale where inhibition reaches its midpoint. Higher therefore signals a need for much substance. In the case of `C/C=C1/[C@H](O[C@@H]2O[C@H](COC(C)=O)[C@@H](OC(C)=O)[C@H](OC(C)=O)[C@H]2OC(C)=O)OC=C(C(=O)OC)[C@H]1CC(=O)OCCCCCCCCCCCCCCCC`, the IC50 in the data set with HeLa is 17 µM; in the data set with SK-BR-3 it was 3.81 µM; in the data set with HL-60 it was 8 µM; in the data set with HCT-116 it was 21 µM; in the data set with MCF7, 9.66 µM; in [1], 27 µM. Further, the IC50 amounted to 7 µM in the data set with K562 and 34 µM in the data set with B16-F1 [2].

Turning to `C/C=C1/[C@H](O[C@@H]2O[C@H](CO)[C@@H](O)[C@H](O)[C@H]2O)OC=C(C(=O)O)[C@H]1CC(=O)O`, the IC50 (with HeLa; with SK-BR-3; in the data set on HL-60; in the data set with HCT-116; in the data set with MCF7; in data set [1]) was over 50 µM each time. The IC50 in the data set on K562 and with B16-F1 [2] was over 50 µM in each case.

For `C/C=C1/[C@H](O[C@@H]2O[C@H](CO)[C@@H](O)[C@H](O)[C@H]2O)OC=C(C(=O)OC)[C@H]1CC(=O)OCCc1ccccc1` (stereo in doubt), the half-inhibitory concentration (IC50) with HeLa was found to be 18.5 µM; with SK-BR-3, 11 µM; in the data set on HL-60, 10.3 µM; with HCT-116 it was 25.3 µM; in the data set on MCF7 it was 19.3 µM; in data set [1], 28 µM. Further, the half-maximal inhibitory concentration (IC50) is 20 µM in the data set on K562 and 41 µM with B16-F1 [2].

Turning to `C/C=C1/[C@H](O[C@@H]2O[C@H](COC(C)=O)[C@@H](OC(C)=O)[C@H](OC(C)=O)[C@H]2OC(C)=O)OC=C(C(=O)OC)[C@H]1CC(=O)OCCC` (stereo in doubt), the IC50 was determined as 17.5 µM in the data set on HeLa; 6.6 µM with SK-BR-3; 10.7 µM in the data set with HL-60; 25.7 µM in the data set on HCT-116; 15 µM in the data set on MCF7; 29 µM in [1]. The IC50 came to 8.5 µM in the data set with K562 and 44 µM in the data set on B16-F1 [2].

Regarding `C/C=C1/[C@H](O[C@@H]2O[C@H](CO)[C@@H](O)[C@H](O)[C@H]2O)OC=C(C(=O)OC)[C@H]1CC(=O)OCCC1CCCCC1` (stereo in doubt), the IC50 with HeLa was determined as 5.6 µM; with SK-BR-3, 2 µM; in the data set on HL-60, 0.48 µM; with HCT-116, 13.7 µM; in the data set on MCF7, 5 µM; in data set [1], 9.33 µM. The IC50 is 0.85 µM with K562 and 5.04 µM in the data set with B16-F1 [2]. The compound also showed an Activity in the data set on PBMC [3] of over 30%.

In the case of `C/C=C1/[C@H](O[C@@H]2O[C@H](COC(C)=O)[C@@H](OC(C)=O)[C@H](OC(C)=O)[C@H]2OC(C)=O)OC=C(C(=O)OC)[C@H]1CC(=O)OCCc1ccccc1` (stereo in doubt), the IC50 was determined as 21 µM with HeLa; 11.5 µM in the data set on SK-BR-3; 10 µM with HL-60; 26 µM in the data set on HCT-116; 18.7 µM in the data set on MCF7; 29.3 µM in data set [1]. The half-inhibitory concentration (IC50) in the data set with K562 stood at 16 µM; in the data set with B16-F1 [2], 43 µM.

For the compound `C/C=C1/[C@H](O[C@@H]2O[C@H](CO)[C@@H](O)[C@H](O)[C@H]2O)OC=C(C(=O)OC)[C@H]1CC(=O)OCCC(C)C` (stereo in doubt), the IC50 turned out to be 19.5 µM in the data set with HeLa; 9.02 µM in the data set with SK-BR-3; 9.83 µM with HL-60; 26.7 µM in the data set on HCT-116; 21.3 µM with MCF7; 27.7 µM in [1]. The IC50 is 18 µM in the data set on K562 and 39.1 µM in the data set on B16-F1 [2].

For `COc1cccc2c1C(=O)c1c(O)c3c(c(O)c1C2=O)C[C@@](O)(C(=O)CO)C[C@@H]3O[C@H]1C[C@H](N)[C@H](O)[C@H](C)O1` [DOXORUBICIN], the IC50 with HeLa was 0.221 µM; in the data set on SK-BR-3, 0.202 µM; with HL-60, 0.017 µM; in data set [1], 0.217 µM; in the data set with K562, 0.018 µM; in the data set on B16-F1 [2], 0.23 µM. In addition, the Activity in the data set with B16-F1 [4] is listed as 0.9%; in the data set with PBMC [5] it was 4.6%; in the data set on PBMC [6], 46.2%; in the data set on B16-F1 [7], 57.5%; in the data set with B16-F1 [8] it was 23.4%; in the data set with B16-F1 [9] it was 1.1%. Besides, the Activity in the data set on B16-F1 [10] amounted to 71.5%; in the data set with PBMC [11], 0%; in the data set on B16-F1 [12] it was 8.1%; with B16-F1 [13] it was 1.5%; in the data set with B16-F1 [14], 2%.

The record behind these values is ChEMBL document CHEMBL4130342, “New semi-synthetic analogs of oleuropein show improved anticancer activity in vitro and in vivo” (Eur J Med Chem, 2017).
